ChEMBL document CHEMBL3232820, “Improved total synthesis and biological evaluation of potent apratoxin S4 based anticancer agents with differential stability and further enhanced activity” (J Med Chem, 2014)
pIC50: −log10 of the molar value. Active and inactive are the calls of the source. The rule behind the calls is not given here.

Tests used:
Liver [1] = test: Metabolic stability in CD1 mouse liver microsomes assessed as compound remaining at 1 uM after 60 mins by HPLC-MS analysis in presence of NADPH; type: ADME; conditions: 1 h
In short: (§1)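 Pooled female CD1 mouse liver microsomes, 0.5 mg/mL protein final, in 100 mM phosphate pH 7.4 at 37 °C; compound 1 μM final, with or without NADPH-regenerating system; 3 min to 2 h; quenched with ethyl acetate, harmine internal standard; HPLC-MS (MRM); % remaining versus t0 peak-area ratio; triplicate.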

Liver [2] = test: Metabolic stability in CD1 mouse liver microsomes assessed as compound remaining at 1 uM after 5 mins by HPLC-MS analysis; type: ADME; in short: as §1
Liver [3] = test: Metabolic stability in CD1 mouse liver microsomes assessed as compound remaining at 1 uM after 3 mins by HPLC-MS analysis; type: ADME; conditions: 0.05 h; in short: as §1
Liver [4] = test: Metabolic stability in CD1 mouse liver microsomes assessed as compound remaining at 1 uM after 15 mins by HPLC-MS analysis in presence of NADPH; type: ADME; conditions: 0.25 h; in short: as §1
Liver [5] = test: Metabolic stability in CD1 mouse liver microsomes assessed as compound remaining at 1 uM after 60 mins by HPLC-MS analysis; type: ADME; conditions: 1 h; in short: as §1
Liver [6] = test: Metabolic stability in CD1 mouse liver microsomes assessed as compound remaining at 1 uM after 3 mins by HPLC-MS analysis in presence of NADPH; type: ADME; conditions: 0.05 h; in short: as §1
Liver [7] = test: Metabolic stability in CD1 mouse liver microsomes assessed as compound remaining at 1 uM after 15 mins by HPLC-MS analysis; type: ADME; conditions: 0.25 h; in short: as §1
HCT-116 [8] = test: Antiproliferative activity against human HCT116 cells after 48 hrs by MTT assay; type: functional, cell-based; conditions: HCT-116, 48 h
Liver [9] = test: Metabolic stability in CD1 mouse liver microsomes assessed as compound remaining at 1 uM after 120 mins by HPLC-MS analysis; type: ADME; conditions: 2 h; in short: as §1
Liver [10] = test: Metabolic stability in CD1 mouse liver microsomes assessed as compound remaining at 1 uM after 120 mins by HPLC-MS analysis in presence of NADPH; type: ADME; conditions: 2 h; in short: as §1
Liver [11] = test: Metabolic stability in CD1 mouse liver microsomes assessed as compound remaining at 1 uM after 30 mins by HPLC-MS analysis in presence of NADPH; type: ADME; conditions: 0.5 h; in short: as §1
HCT-116 [12] = test: Metabolic stability in human HCT116 cells at 25 ug/ml up to 24 hrs by HPLC-MS analysis; type: ADME, cell-based; conditions: hct-116, 24 h
In short: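 HCT116 lysate diluted in 25 mM Tris-HCl pH 8.0 to 0.7 mg/mL protein, 100 μL; incubated with compound (10 μL of 25 μg/mL) 0.25 min to 24 h; ethyl acetate extraction with harmine; HPLC-MS (MRM); remaining amount from calibration curve.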

[13] = Half life in CD1 mouse liver microsomes at 1 uM by HPLC-MS analysis in presence of NADPH; type: ADME
[14] = Half life in phosphate buffer at 25 ug/ml at pH 4.88 by HPLC-MS analysis; type: physicochemical
In short: (§2)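 Compound (10 μL of 25 μg/mL) spiked into 100 μL of 100 mM phosphate buffer, pH 4.88 or pH 7.4, incubated 0.25 min to 24 h; ethyl acetate extraction with harmine internal standard; HPLC-MS (MRM); remaining amount from calibration curve.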

[15] = target: T1, Vascular endothelial growth factor A, long form (Homo sapiens, UniProt P15692); test: Inhibition of VEGF-A production in human HCT116 cells after 12 hrs by alphaLISA assay; type: cell-based, HCT-116
T1 sequence (P15692 whole entry): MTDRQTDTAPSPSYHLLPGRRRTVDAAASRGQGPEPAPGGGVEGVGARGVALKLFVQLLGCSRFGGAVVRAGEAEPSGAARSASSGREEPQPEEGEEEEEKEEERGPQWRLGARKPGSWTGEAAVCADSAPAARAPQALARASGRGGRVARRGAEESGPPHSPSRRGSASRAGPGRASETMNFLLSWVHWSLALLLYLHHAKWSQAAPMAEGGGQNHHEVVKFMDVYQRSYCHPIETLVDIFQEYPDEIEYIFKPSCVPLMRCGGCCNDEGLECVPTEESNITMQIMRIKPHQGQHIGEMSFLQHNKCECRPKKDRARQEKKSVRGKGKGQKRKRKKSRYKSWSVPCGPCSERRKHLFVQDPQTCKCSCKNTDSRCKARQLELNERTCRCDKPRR

Liver [16] = test: Metabolic stability in CD1 mouse liver microsomes assessed as compound remaining at 1 uM after 5 mins by HPLC-MS analysis in presence of NADPH; type: ADME; in short: as §1
Plasma = test: Metabolic stability in mouse plasma at 25 ug/ml up to 24 hrs by HPLC-MS analysis; type: ADME, cell-free
In short: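 Compound (10 μL of 25 μg/mL) added to 100 μL mouse serum, incubated 0.25 min to 24 h; ethyl acetate plus harmine quench/extraction, dried, reconstituted in acetonitrile; HPLC-MS (MRM); remaining amount from calibration curve.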

Liver [17] = test: Metabolic stability in CD1 mouse liver microsomes assessed as compound remaining at 1 uM after 30 mins by HPLC-MS analysis; type: ADME; conditions: 0.5 h; in short: as §1
HCT-116 [18] = test: Downregulation of human MET protein expression in HCT116 cells up to 10 uM after 24 hrs by Western blotting analysis; type: functional, cell-based
In short: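 HCT116 cells seeded 4×10^5/well, treated next day with a concentration series (solvent control 1% EtOH) for 24 h; whole-cell lysates, equal protein by BCA, 4–12% SDS-PAGE, PVDF transfer, anti-Met immunoblot with chemiluminescent detection.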

[19] = Half life in phosphate buffer at 25 ug/ml at pH 7.4 by HPLC-MS analysis; type: physicochemical; in short: as §2
HCT-116 [20] = test: Downregulation of VEGFR2 protein expression in human HCT116 cells xenografted in nu/nu mouse at 0.25 mg/kg, ip for 16 days by immunoblotting analysis; type: functional, organism-based; design: dose 0.25 mg/kg
In short: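 Xenograft tumours harvested at the end of the daily ip efficacy study in nu/nu mice bearing sc HCT116 tumours were analysed by immunoblotting with anti-VEGFR2 antibody.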

Mus musculus [21] = test: Toxicity in nu/nu mouse xenografted with human HCT116 cells assessed as abnormal behavior at 0.1 to 0.25 mg/kg, ip for 16 days; type: organism-based, HCT-116; design: dose 0.1-0.25 mg/kg, route intraperitoneal; conditions: in vivo, 384 h
Mus musculus [22] = test: Toxicity in nu/nu mouse xenografted with human HCT116 cells assessed as body weight loss at 0.1 to 0.25 mg/kg, ip for 16 days; type: organism-based, HCT-116; design: dose 0.1-0.25 mg/kg, route intraperitoneal; conditions: in vivo, 384 h
HCT-116 [23] = test: Antitumor activity against human HCT116 cells xenografted in nu/nu mouse assessed as tumor growth inhibition at 0.1 mg/kg, ip for 16 days relative to control; type: functional; conditions: HCT-116, ip, 384 h, route intraperitoneal, read-out: TGI
In short: (§3)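 Female nu/nu mice, 3–5 weeks old; 1×10^6 HCT116 cells in saline injected sc in left rear flank; daily ip 0.1 or 0.25 mg/kg (2 or 5 μg/mouse) or DMSO vehicle, 16 days; n = 7 treated, 6 vehicle; caliper volumes daily (W²×L×0.5); tumours starting above 100 mm³ excluded.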

HCT-116 [24] = test: Antitumor activity against human HCT116 cells xenografted in ip dosed nu/nu mouse assessed as tumor growth inhibition administered for 16 days; type: functional, organism-based; in short: as §3

In the case of `CC[C@H](C)[C@H]1C(=O)N2CCC[C@H]2C(=O)O[C@H](C(C)(C)C)C[C@@H](C)C[C@H](O)[C@H](C)C2=N[C@@H](CCC(=O)N[C@@H](Cc3ccc(OC)cc3)C(=O)N(C)[C@@H](C)C(=O)N1C)CS2` [APRATOXIN S4], the Stability (Liver [1]) was 10%, the Stability (Liver [2]) was 70.8% and the Stability (Liver [3]) was 87.05%. It also gave a Stability (Liver [4]) of 10.07%, a Stability (Liver [5]) of 87.1% and a Stability (Liver [6]) of 39.55%. The Stability (Liver [7]) was 87.2%, the pIC50 (HCT-116 [8]) was 8.84 and the Stability (Liver [9]) was 55.25%. For the same compound, the Stability (Liver [10]) was 6.02%, the Stability (Liver [11]) was 9.58% and the Stability (HCT-116 [12]) was “Stable”. For the same compound, the half-life at 1 µM [13] was less than 5 min, the half-life at 25 ug/ml [14] was greater than 24 h and the pIC50 [15] was 9.49. The Stability (Liver [16]) was 32.2%, the Stability (Plasma) was “Stable” and the Stability (Liver [17]) was 73.85%. For the same compound, the Activity (HCT-116 [18]) was “Active” and the half-life at 25 ug/ml [19] was greater than 24 h.

For `CC[C@H](C)[C@H]1C(=O)N2CCC[C@H]2C(=O)O[C@H](C(C)(C)C)C[C@@H](C)C[C@H](O)C(C)(C)C2=N[C@@H](CCC(=O)N[C@@H](Cc3ccc(OC)cc3)C(=O)N(C)[C@@H](C)C(=O)N1C)CS2`, the Stability (Liver [1]) was 3.55%, the Activity (HCT-116 [20]) was “Active” and the Stability (Liver [2]) was 77.45%. For the same compound, the Stability (Liver [3]) was 74.1%, the Stability (Liver [4]) was 8.28% and the Stability (Liver [5]) was 81.25%. The Activity (Mus musculus [21]) was “Non-toxic”, the Stability (Liver [6]) was 37.2% and the Stability (Liver [7]) was 63.45%. For the same compound, the pIC50 (HCT-116 [8]) was 8.70, the Stability (Liver [9]) was 70.05% and the Stability (Liver [10]) was 5.01%. For the same compound, the Stability (Liver [11]) was 4.83%, the Stability (HCT-116 [12]) was “Stable” and the Activity (Mus musculus [22]) was “Non-toxic”. For the same compound, the inhibition in vivo at 0.1 mg/kg (HCT-116 [23]) was 50%, the TGI (HCT-116 [24]) was “Dose-dependent effect” and the half-life at 1 µM [13] was less than 5 min. For the same compound, the half-life at 25 ug/ml [14] was greater than 24 h, the pIC50 [15] was 9.33 and the Stability (Liver [16]) was 17.3%. The Stability (Plasma) was “Stable”, the Stability (Liver [17]) was 74.75% and the Activity (HCT-116 [18]) was “Active”. For the same compound, the half-life at 25 ug/ml [19] was greater than 24 h.

Compound `CC[C@H](C)[C@H]1C(=O)N2CCC[C@H]2C(=O)O[C@H](C(C)(C)C)C[C@@H](C)C[C@H](O)[C@H](C)C2=N[C@H](CCC(=O)N[C@@H](Cc3ccc(OC)cc3)C(=O)N(C)[C@@H](C)C(=O)N1C)CS2` has a Stability (Liver [1]) of 6.06%, a Stability (Liver [2]) of 71.4% and a Stability (Liver [3]) of 83.1%. It also gave a Stability (Liver [4]) of 3.55%, a Stability (Liver [5]) of 48.45% and a Stability (Liver [6]) of 51.4%. The Stability (Liver [7]) was 45.25%, the pIC50 (HCT-116 [8]) was 9.16 and the Stability (Liver [9]) was 56.25%. The Stability (Liver [10]) was 5.63%, the Stability (Liver [11]) was 3.73% and the Stability (HCT-116 [12]) was “Stable”. The half-life at 1 µM [13] was less than 5 min, the half-life at 25 ug/ml [14] was greater than 24 h and the pIC50 [15] was 9.92. For the same compound, the Stability (Liver [16]) was 17.8%, the Stability (Plasma) was “Stable” and the Stability (Liver [17]) was 56.05%. The Activity (HCT-116 [18]) was “Active” and the half-life at 25 ug/ml [19] was greater than 24 h.

`CC[C@H](C)[C@H]1C(=O)N2CCC[C@H]2C(=O)O[C@H](C(C)(C)C)C[C@@H](C)C[C@H](O)CC2=N[C@@H](CCC(=O)N[C@@H](Cc3ccc(OC)cc3)C(=O)N(C)[C@@H](C)C(=O)N1C)CS2` gave a Stability (Liver [1]) of 5.41%, a Stability (Liver [2]) of 60.5% and a Stability (Liver [3]) of 66.6%. It also gave a Stability (Liver [4]) of 52.4%, a Stability (Liver [5]) of 54.5% and a Stability (Liver [6]) of 54.95%. It also gave a Stability (Liver [7]) of 76.55%, a pIC50 (HCT-116 [8]) of 8.90 and a Stability (Liver [9]) of 53.85%. For the same compound, the Stability (Liver [10]) was 4.3%, the Stability (Liver [11]) was 6.1% and the Stability (HCT-116 [12]) was “Stable”. The half-life at 1 µM [13] was less than 5 min, the half-life at 25 ug/ml [14] was greater than 24 h and the pIC50 [15] was 9.52. The Stability (Liver [16]) was 18.7%, the Stability (Plasma) was “Stable” and the Stability (Liver [17]) was 54.8%. The Activity (HCT-116 [18]) was “Active” and the half-life at 25 ug/ml [19] was greater than 24 h.
